The values below come from ChEMBL document CHEMBL4033681, “Lipase-catalyzed kinetic resolution as key step in the synthesis of enantiomerically pure σ ligands with 2-benzopyran structure” (Bioorg Med Chem, 2017).

The structures appear in SMILES notation. Active and inactive are the calls of the source. The calls are words filed in the database; no cut-off is given here. A value given as a limit tells only on which side of the number the result lay.

Experiment [1] in a line: Displacement of [3H]-(+)-MK-801 from NMDA receptor PCP binding site in pig brain cortex membranes after 120 mins by microbeta scintillation counting method. The format is cell membranes, Sus scrofa.
In experiment [2] the target is Sigma non-opioid intracellular receptor 1 (Cavia porcellus, UniProt Q60492). Put plainly: Displacement of [3H]-(+)-pentazocine from sigma-1 receptor in guinea pig brain membranes after 120 mins by microbeta scintillation counting method. It counts as cell membranes, Membrane.
Experiment [3] deals with T1, Sigma intracellular receptor 2 (Rattus norvegicus, UniProt Q5U3Y7).
T1 sequence (Q5U3Y7 whole entry): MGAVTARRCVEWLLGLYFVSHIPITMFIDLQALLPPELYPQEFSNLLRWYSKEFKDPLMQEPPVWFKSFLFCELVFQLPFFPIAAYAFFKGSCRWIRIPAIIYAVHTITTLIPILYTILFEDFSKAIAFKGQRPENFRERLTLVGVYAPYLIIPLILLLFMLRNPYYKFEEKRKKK
Put plainly: Displacement of [3H]DTG from sigma-2 receptor in rat liver membranes after 120 mins by microbeta scintillation counting method. The format is cell membranes, Membrane.

In experiment [4] the target is T2, Sigma intracellular receptor 2 (Rattus norvegicus) (UniProt Q5U3Y7).
T2 sequence (whole entry): T1 sequence (Q5U3Y7 whole entry)
The experiment is described as follows: Displacement of [3H]DTG from sigma-2 receptor in rat liver membranes at 1 uM after 120 mins by microbeta scintillation counting method relative to control. It counts as cell membranes. The following applies: Membrane. The procedure, abridged: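 Rat liver homogenate was the receptor source, labelled with [³H]-di-o-tolylguanidine. Excess (+)-pentazocine was added to mask σ1 sites.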

Experiment [5] deals with 3-beta-hydroxysteroid-Delta(8),Delta(7)-isomerase (Homo sapiens) (UniProt Q15125). The experiment is described as follows: Inhibition of sterol-delta8/delta7-isomerase in human HL60 cells assessed as accumulation of cholesta-8,14-dienol at 50 uM after 24 hrs. It counts as cell-based. The method, boiled down: (§1)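 HL-60 cells were screened for inhibition of post-squalene cholesterol-biosynthesis enzymes. Sterol pattern was checked at 1 µM test concentration, and cholesta-8,14-dienol accumulation was examined at 50 µM.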

Experiment [6] has the same target. Put plainly: Inhibition of sterol-delta8/delta7-isomerase in human HL60 cells assessed as change in sterol pattern at 1 uM after 24 hrs. The format is cell-based. The method, boiled down: as §1
For experiment [7], the system named is Yarrowia lipolytica. The experiment is described as follows: Inhibition of Yarrowia lipolytica DSM 1345 sterol-delta8/delta7-isomerase assessed as change in sterol pattern at 4 ug/ml after 48 hrs by GC-MS analysis. The procedure, abridged:
(§2)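 Cellular assay in the model yeast Yarrowia lipolytica, with compounds at 4 µg/mL. Both growth and the sterol pattern were monitored as read-outs of fungal sterol-Δ8/Δ7-isomerase inhibition.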

Experiment [8] has as its system Yarrowia lipolytica. Put plainly: Growth inhibition of Yarrowia lipolytica DSM 1345 at 4 ug/ml. The format is functional. The procedure, abridged: as §2

Chain of Sigma non-opioid intracellular receptor 1 (Q60492 whole entry): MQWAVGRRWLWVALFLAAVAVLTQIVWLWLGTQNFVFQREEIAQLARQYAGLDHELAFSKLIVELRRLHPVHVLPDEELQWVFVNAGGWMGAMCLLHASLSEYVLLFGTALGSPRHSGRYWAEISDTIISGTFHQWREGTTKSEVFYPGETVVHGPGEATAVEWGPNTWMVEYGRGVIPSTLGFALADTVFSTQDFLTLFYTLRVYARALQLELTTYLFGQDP
Chain of 3-beta-hydroxysteroid-Delta(8),Delta(7)-isomerase (Homo sapiens) (Q15125 whole entry): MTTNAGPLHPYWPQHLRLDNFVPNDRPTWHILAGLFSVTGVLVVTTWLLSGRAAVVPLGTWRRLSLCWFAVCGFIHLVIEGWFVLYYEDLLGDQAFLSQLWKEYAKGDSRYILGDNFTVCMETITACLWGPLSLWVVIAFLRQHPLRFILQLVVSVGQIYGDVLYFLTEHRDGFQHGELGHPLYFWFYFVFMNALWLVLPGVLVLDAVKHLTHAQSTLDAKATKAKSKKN

The compound `COC(=O)C[C@H]1Cc2ccccc2[C@@H](CCN2CCC(c3ccccc3)CC2)O1` gave an IC50 in experiment [1] greater than 10000 nM. Moreover, the values for the Ki in experiment [2] and in experiment [3] were 33 nM and 525 nM, respectively.

For `COC(=O)C[C@H]1Cc2ccccc2[C@@H](CCN2CCCCC2)O1`, the IC50 in experiment [1] is greater than 10000 nM. In experiment [2], this compound yielded a Ki of 556 nM. Moreover, the inhibition in experiment [4] came out at 13%.

Compound `OCC[C@@H]1Cc2ccccc2C2(CCN(CCCc3ccccc3)CC2)O1` had an IC50 in experiment [1] greater than 10000 nM. In addition, in experiment [3], the affinity corresponds to a Ki of 519 nM.

For the compound `CCCCCCCCN1CCC2(CC1)OC(CCO)Cc1ccccc12` (racemic), the inhibition entry in experiment [5] is “Active”. Besides, the inhibition entry (in experiment [6]; in the experiment on Yarrowia lipolytica [7]) was “inactive” each time. Besides, the “growth inhibition (GI)” value in the experiment on Yarrowia lipolytica [8] was “inactive”.

Regarding `COC(=O)C[C@@H]1Cc2ccccc2[C@H](CCN2CCCCC2)O1`, in experiment [1], the IC50 is greater than 10000 nM. This compound showed a Ki in experiment [2] of 860 nM. For the same compound, the inhibition in experiment [4] is 39%.

`OCC[C@H]1Cc2ccccc2C2(CCN(CCCc3ccccc3)CC2)O1` had an IC50 in experiment [1] greater than 10000 nM. In experiment [3], affinity was put at a Ki of 1220 nM.

As to `OCCC1Cc2ccccc2C2(CCN(CCCc3ccccc3)CC2)O1` (racemic), in experiment [5], the inhibition result is “Active”. For the same compound, the inhibition result (in experiment [6]; with Yarrowia lipolytica [7]) was “inactive” in each case. In addition, the “growth inhibition (GI)” value in the experiment with Yarrowia lipolytica [8] is “inactive”.

For `OCC[C@@H]1Cc2ccccc2C2(CCN(CC3CCCCC3)CC2)O1`, the IC50 in experiment [1] is greater than 10000 nM. Also, the Ki in experiment [3] stood at 614 nM.

For `CCCCCCCCN1CCC2(CC1)O[C@@H](CCO)Cc1ccccc12`, in experiment [1], the IC50 was greater than 10000 nM. Also, the Ki came out at 24 nM in experiment [2] and 68 nM in experiment [3].

Take `CCCCCCCCN1CCC2(CC1)O[C@H](CCO)Cc1ccccc12`: the IC50 in experiment [1] was greater than 10000 nM. Also, the Ki in experiment [2] came out at 56 nM; in experiment [3], 260 nM.

`OCC[C@H]1Cc2ccccc2C2(CCN(CC3CCCCC3)CC2)O1` registered an IC50 in experiment [1] greater than 10000 nM. In experiment [3], this compound returned an inhibitory constant (Ki) of 510 nM.

On to `FCC[C@H]1OC2(CCN(Cc3ccccc3)CC2)c2ccccc21`, for which the Ki in experiment [2] was 0.57 nM.

The compound `COC(=O)C[C@@H]1Cc2ccccc2[C@H](CCN2CCC(c3ccccc3)CC2)O1` registered an IC50 in experiment [1] greater than 10000 nM. Moreover, the Ki worked out at 43 nM in experiment [2] and 32 nM in experiment [3].

Regarding `OCC[C@H]1Cc2ccccc2C2(CCN(Cc3ccccc3)CC2)O1`, the IC50 in experiment [1] is greater than 10000 nM. The compound further returned an inhibition in experiment [4] of 21%.

As for `COC(=O)CC1Cc2ccccc2C(CCN2CCC(c3ccccc3)CC2)O1` (racemic), in experiment [5], the inhibition result was “Active”. Besides, the inhibition result (in experiment [6]; in the experiment with Yarrowia lipolytica [7]) was “inactive” each time. For the same compound, in the experiment with Yarrowia lipolytica [8], the “growth inhibition (GI)” value is “inactive”.

As for `FCC[C@@H]1OC2(CCN(Cc3ccccc3)CC2)c2ccccc21`, the affinity in experiment [2] corresponds to a Ki of 2.3 nM.

With `OCC[C@@H]1Cc2ccccc2C2(CCN(Cc3ccccc3)CC2)O1`, the IC50 in experiment [1] was greater than 10000 nM. For the same compound, the inhibition in experiment [4] amounted to 9%.
